Results gathered from unrelated publications.
Lines come from different studies, so protocols differ.
Read-out: cell growth or viability

| Structure (SMILES) | cell line | technique | time | IC50 [µM] |
| --- | --- | --- | --- | --- |
| O=C(Nc1ccccc1)Nc1cccc(C(=O)Nc2ccc3[nH]ncc3c2)c1 | KM12 | ATP luminescence | 72 h | > 50 |
| O=C1NCCc2[nH]c(-c3ccncc3)cc21 | SR | – | – | 0.286 |
| [Fe+2].c1cc[cH-]c1.c1cc[cH-]c1 | BL2 | MTT | 48 h | > 100 |
| Cc1cc(Nc2ncc(Cl)c(Nc3ccccc3S(=O)(=O)C(C)C)n2)c(OC(C)C)cc1C1CCNCC1 | Rh41 | – | 72 h | 0.35 |
| CN1CCN(Cc2ccc(Nc3ncc(Cl)c(Nc4ccccc4S(=O)(=O)N(C)C)n3)cc2)CC1 | PSN1 | – | – | 0.006 |
| COc1ccc2c(c1)/C(=N/NC(=O)c1cc3ccccc3[nH]1)C(=O)N2C | ZR75 | – | – | 1.48 |
| O=C(O)CCCc1ccccc1 | PSN1 | MTT | 72 h | > 50 |
| O=C(Nc1ccc2[nH]ncc2c1)c1cccc(NC(=S)Nc2ccc(F)cc2F)c1 | KM12 | ATP luminescence | 72 h | 30.6 |
| CN1C(=O)/C(=N\NC(=O)c2cc3ccccc3[nH]2)c2cc(F)ccc21 | ZR75 | – | – | 4.31 |
| C[C@@H](Oc1cc(-c2cnn(C3CCNCC3)c2)cnc1N)c1c(Cl)ccc(F)c1Cl | Rh41 | – | 72 h | 0.45 |
| O=C(Nc1ccc2[nH]ncc2c1)c1cccc(NC(=S)Nc2ccc(C(F)(F)F)cc2)c1 | KM12 | ATP luminescence | 72 h | 23.1 |
| Cc1[nH]c(/C=C2\C(=O)Nc3ccc(S(=O)(=O)N(C)c4cccc(Cl)c4)cc32)c(C)c1C(=O)N1CCN(C)CC1 | Rh41 | – | 72 h | 1.84 |
| O=C(Nc1ccc(C(F)(F)F)cc1)Nc1cccc(C(=O)Nc2ccc3[nH]nc(-c4ccccc4)c3c2)c1 | KM12 | ATP luminescence | 72 h | > 50 |
| C[C@H]1[C@@H](O)O[C@@H]2O[C@@]3(C)CC[C@H]4[C@H](C)CC[C@@H]1[C@@]24OO3 | Hep3B | CCK-8 | 48 h | > 50 |
| CCC(C(=O)COc1c(F)c(F)cc(F)c1F)n1cc([C@@](C)(NCc2ccc3ncccc3c2)C2CCC2)nn1 (mixture of isomers) | BESM | – | 72 h | > 10 |
| CC1=CC(C)(C)N(Cc2ccccc2)c2ccc(O)cc21 | Hep3B | MTT | 72 h | 5.2 |

| Structure (SMILES) | cell line | technique | time | IC50 [µM] |
| --- | --- | --- | --- | --- |
| COC(=O)/C=C/C=C/c1ccc2c(c1)OCO2 | COR-L23 | SRB | – | 95.6 |
| O=C1Nc2ccc(Cl)cc2/C1=N/NC(=O)c1cc2ccccc2[nH]1 | ZR75 | – | – | 18 |
| CC(C)C[C@H](NC(=O)[C@H](Cc1ccccc1)NC(=O)c1cnccn1)B(O)O | NCI-H2110 | ATP luminescence | – | 0.017 |
| O=C(Nc1cccc(Cl)c1)Nc1cccc(C(=O)Nc2ccc3[nH]ncc3c2)c1 | KM12 | ATP luminescence | 72 h | > 50 |
| CCCCC(C(=O)COc1c(F)c(F)cc(F)c1F)n1cc([C@@](C)(NCc2ccc3ncccc3c2)C(C)C)nn1 (stereo partly shown) | BESM | – | 72 h | > 10 |
| O=C(Nc1cccc(C(=O)Nc2ccc3[nH]ncc3c2)c1)Nc1ccccc1C(F)(F)F | KM12 | ATP luminescence | 72 h | 43.7 |
| CN1C(=O)/C(=N\NC(=O)c2cc3ccccc3[nH]2)c2cc(Br)ccc21 | ZR75 | – | – | 1.01 |
| O=C(Nc1ccc2[nH]ncc2c1)c1cccc(NC(=O)c2cc(C(F)(F)F)ccc2F)c1 | KM12 | ATP luminescence | 72 h | 26.8 |
| C[C@H]1O[C@@H](n2cc(F)c(=O)[nH]c2=O)[C@H](O)[C@@H]1O | Hep3B | CCK-8 | 48 h | 13.2 |
| FC(F)(F)c1ccc(C(c2c[nH]c3ccccc23)c2c[nH]c3ccccc23)cc1 | PPC-1 | ATP luminescence | 22 h | 17.6 |
| COc1cc(Nc2nccc(-c3cnn4nc(OC)ccc34)n2)cc(C(F)(F)F)c1 | NCI-H2110 | ATP luminescence | – | 0.63 |
| CC(=O)O[C@H]1C(=O)[C@@]2(C)[C@H]([C@H](OC(=O)c3ccccc3)[C@]3(O)C[C@H](OC(=O)[C@H](O)[C@@H](NC(=O)c4ccccc4)c4ccccc4)C(C)=C1C3(C)C)[C@]1(OC(C)=O)CO[C@@H]1C[C@@H]2O | COR-L23 | SRB | – | 0.0021 |
| O=C(Nc1ccc(Cl)cc1)Nc1cccc(C(=O)Nc2ccc3[nH]ncc3c2)c1 | KM12 | ATP luminescence | 72 h | > 50 |
| O=C1Nc2ccc(Br)cc2/C1=N/NC(=O)c1cc2ccccc2[nH]1 | ZR75 | – | – | 21.9 |
| CCC(C(=O)COc1c(F)c(F)cc(F)c1F)n1cc([C@@](C)(NCc2ccc3ncccc3c2)C(C)C)nn1 (stereo partly shown) | BESM | – | 72 h | > 10 |
